Experimental data: ChEMBL document CHEMBL1255300, “Pharmacodynamics of the antibacterial effect and emergence of resistance to tomopenem, formerly RO4908463/CS-023, in an in vitro pharmacokinetic model of Staphylococcus aureus infection” (Antimicrob Agents Chemother, 2008)
≈ marks a conversion by molar mass, not a printed value. Calls of active or inactive are those of the source. No cut-off for these calls is given here.

Tests used:
[1] = tested on: Staphylococcus aureus; assay: Antibacterial activity against methicillin-resistant Staphylococcus aureus 33815 in in vitro pharmacokinetic model assessed as viable count at 6 times of MIC; assay type: functional
Summary of the method: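 Preexposure population analysis profile: model sample at time zero plated on nutrient agar with tomopenem at multiples of the MIC. Growth counted as log CFU/ml, detection limit 2 log10.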

[2] = tested on: Staphylococcus aureus; assay: Antibacterial activity against methicillin-resistant Staphylococcus aureus 33820 infected in in vitro pharmacokinetic model assessed as reduction in viable count at 750 mg, iv every 8 hrs measured after 12 hrs using 10^6 CFU/ml inoculum; assay type: functional
Summary of the method: (§1)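 Single-compartment dilutional in vitro PK model, 37°C, stirred, in 10% Mueller-Hinton broth. […] Inoculum 10^6 CFU/ml from a 24-h plate culture was added 45 min before dosing. Viable counts by spiral plating on nutrient agar with β-lactamase neutralization. Log change was taken from time 0; detection limit 10^2 CFU/ml; at least triplicate.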

[3] = tested on: Staphylococcus aureus; assay: Antibacterial activity against methicillin-resistant Staphylococcus aureus 33827 infected in in vitro pharmacokinetic model assessed as reduction in viable count at 750 mg, iv every 8 hrs measured after 24 hrs using 10^8 CFU/ml inoculum; assay type: functional
Summary of the method: (§2)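 Single-compartment dilutional in vitro PK model, 10% Mueller-Hinton broth, 37°C, stirred, dilution 132 ml/h. […] Inoculum 10^6 CFU/ml (added 45 min pre-dose) or 10^8 CFU/ml (run overnight). Viable counts by spiral plating, beta-lactamase neutralization, detection limit 10^2 CFU/ml. At least triplicate.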

[4] = tested on: Staphylococcus aureus; assay: AUBKC (0 to 24 hrs) in methicillin-resistant Staphylococcus aureus 33827 infected in in vitro pharmacokinetic model at 750 mg, iv every 8 hrs using 10^8 CFU/ml inoculum; assay type: functional
Summary of the method: (§3)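 Single-compartment dilutional in vitro PK model at 37°C in 10% Mueller-Hinton broth, stirred, flow 132 ml/h. […] Inoculum 10^6 CFU/ml added 45 min before dosing, or 10^8 CFU/ml run overnight. Viable counts with β-lactamase neutralisation. AUBKC by log-linear trapezoidal rule, at least triplicate.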

[5] = tested on: Staphylococcus aureus; assay: Antibacterial activity against methicillin-resistant Staphylococcus aureus 33827 infected in in vitro pharmacokinetic model assessed as time required to 99.9% killing at 750 mg, iv every 8 hrs using 10^6 CFU/ml inoculum; assay type: functional; summary of the method: as §2
[6] = tested on: Staphylococcus aureus; assay: Antibacterial activity against methicillin-resistant Staphylococcus aureus 33922 assessed as viable count at 4 times of MIC after 24 hrs using 10^6 CFU/ml inoculum; assay type: functional, organism-based
[7] = tested on: Staphylococcus aureus; assay: Antibacterial activity against methicillin-resistant Staphylococcus aureus 33922 by broth dilution method; assay type: functional
[8] = tested on: Staphylococcus aureus; assay: Antibacterial activity against methicillin-resistant Staphylococcus aureus 33815 infected in in vitro pharmacokinetic model assessed as reduction in viable count at 750 mg, iv every 8 hrs measured after 36 hrs using 10^6 CFU/ml inoculum; assay type: functional; summary of the method: as §1
[9] = tested on: Staphylococcus aureus; assay: T>MIC for static effect in methicillin-resistant Staphylococcus aureus 33829 in in vitro pharmacokinetic model after 24 hrs using 10^6 CFU/ml inoculum; assay type: functional
[10] = tested on: Staphylococcus aureus; assay: T>MIC for static effect in methicillin-resistant Staphylococcus aureus 33815 in in vitro pharmacokinetic model after 24 hrs using 10^6 CFU/ml inoculum; assay type: functional
[11] = tested on: Staphylococcus aureus; assay: Antibacterial activity against methicillin-resistant Staphylococcus aureus 33827 infected in in vitro pharmacokinetic model assessed as time required to 99.9% killing at 750 mg, iv every 8 hrs using 10^8 CFU/ml inoculum; assay type: functional; summary of the method: as §2
[12] = tested on: Staphylococcus aureus; assay: T>MIC for 2-log drop in count in methicillin-resistant Staphylococcus aureus 33815 in in vitro pharmacokinetic model after 24 hrs using 10^6 CFU/ml inoculum; assay type: functional
[13] = tested on: Staphylococcus aureus; assay: T>MIC for 1-log drop in count in methicillin-resistant Staphylococcus aureus 33827 in in vitro pharmacokinetic model after 24 hrs using 10^6 CFU/ml inoculum; assay type: functional
[14] = tested on: Staphylococcus aureus; assay: T>MIC for 2-log drop in count in methicillin-resistant Staphylococcus aureus 33922 in in vitro pharmacokinetic model after 24 hrs using 10^8 CFU/ml inoculum; assay type: functional
[15] = tested on: Staphylococcus aureus; assay: Antibacterial activity against methicillin-resistant Staphylococcus aureus 33827 in in vitro pharmacokinetic model assessed as viable count at 4 times of MIC; assay type: functional
Summary of the method: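 Population analysis before drug exposure (time 0). Model samples were plated on nutrient agar without drug and with tomopenem at 2×, 4× and 6× MIC (10% MHB MIC), and growth was recorded as log CFU/ml. Detection limit 2 log10.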

[16] = tested on: Staphylococcus aureus; assay: T>MIC in methicillin-sensitive Staphylococcus aureus 5956 infected in vitro pharmacokinetic model at 1500 mg, iv every 8 hrs; assay type: functional
[17] = tested on: Staphylococcus aureus; assay: T>MIC for 4-log drop in count in methicillin-sensitive Staphylococcus aureus 5956 in in vitro pharmacokinetic model after 24 hrs using 10^8 CFU/ml inoculum; assay type: functional
Summary of the method: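 Dose-ranging: 7–13 simulated regimens per strain giving T>MIC of 0–100% (MIC from 10% MHB), at 106 or 10^8 CFU/ml as stated.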

[18] = tested on: Serum; assay: Drug level in human serum at 1400 mg; assay type: ADME, cell-free
[19] = tested on: Staphylococcus aureus; assay: Antibacterial activity against methicillin-resistant Staphylococcus aureus 33820 assessed as viable count at 4 times of MIC after 48 hrs using 10^6 CFU/ml inoculum; assay type: functional, organism-based
[20] = tested on: Staphylococcus aureus; assay: AUBKC (0 to 48 hrs) in methicillin-resistant Staphylococcus aureus 33827 infected in in vitro pharmacokinetic model at 750 mg, iv every 8 hrs using 10^8 CFU/ml inoculum; assay type: functional; summary of the method: as §3
[21] = tested on: Staphylococcus aureus; assay: Antibacterial activity against methicillin-resistant Staphylococcus aureus 33820 infected in in vitro pharmacokinetic model assessed as reduction in viable count at 1500 mg, iv every 8 hrs measured after 48 hrs using 10^6 CFU/ml inoculum; assay type: functional; summary of the method: as §1
[22] = tested on: Staphylococcus aureus; assay: Antibacterial activity against methicillin-resistant Staphylococcus aureus 33815 infected in in vitro pharmacokinetic model assessed as reduction in viable count at 750 mg, iv every 8 hrs measured after 36 hrs using 10^8 CFU/ml inoculum; assay type: functional
Summary of the method: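 PK model at 37°C in 10% MHB. […] A 0.5 McFarland suspension (1 ml) was added and the model run overnight to reach 10^8 CFU/ml before dosing. Counts were spiral-plated on nutrient agar with β-lactamase. Change in log CFU/ml was measured from time 0; at least triplicate.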

[23] = tested on: Staphylococcus aureus; assay: T>MIC for 3-log drop in count in methicillin-resistant Staphylococcus aureus 33827 in in vitro pharmacokinetic model after 24 hrs using 10^6 CFU/ml inoculum; assay type: functional
[24] = tested on: Staphylococcus aureus; assay: AUBKC (0 to 24 hrs) in methicillin-resistant Staphylococcus aureus 33829 infected in in vitro pharmacokinetic model at 1500 mg, iv every 8 hrs using 10^6 CFU/ml inoculum; assay type: functional; summary of the method: as §3
[25] = tested on: Staphylococcus aureus; assay: Antibacterial activity against methicillin-resistant Staphylococcus aureus 33922 infected in in vitro pharmacokinetic model assessed as reduction in viable count at 1500 mg, iv every 8 hrs measured after 24 hrs using 10^8 CFU/ml inoculum; assay type: functional
[26] = tested on: Staphylococcus aureus; assay: T>MIC for 1-log drop in count in methicillin-resistant Staphylococcus aureus 33820 in in vitro pharmacokinetic model after 24 hrs using 10^6 CFU/ml inoculum; assay type: functional

C[C@@H](O)[C@H]1C(=O)N2C(C(=O)O)=C(S[C@H]3C[C@@H](C(=O)N4CC[C@H](NC(=O)CNC(=N)N)C4)N(C)C3)[C@H](C)[C@H]12 [TOMOPENEM]
log10CFU/ml [1]: <2
log10CFU/ml [2]: 3.9
log10CFU/ml [3]: 5.2
AUBC [4]: 77.4 log10CFU/ml.hr
Time [5]: 7 h
Activity [6]: inactive
MIC [7]: 0.5 µg/mL (≈ 0.93 µM)
log10CFU/ml [8]: 4.2
fT>MIC [9]: 12.1%
fT>MIC [10]: 5.3%
Time [11]: 12 h
fT>MIC [12]: 12.5%
fT>MIC [13]: 24.4%
fT>MIC [14]: 4.7%
log10CFU/ml [15]: <2
fT>MIC [16]: 100%
fT>MIC [17]: 20.1%
Drug uptake [18]: 100 mg/L
Activity [19]: Active
AUBC [20]: 87.9 log10CFU/ml.hr
log10CFU/ml [21]: 4.2
log10CFU/ml [22]: 5.5
fT>MIC [23]: 43%
AUBC [24]: 30 log10CFU/ml.hr
log10CFU/ml [25]: 5
fT>MIC [26]: 9.9%
